ChEMBL document CHEMBL3739324, “Characterization and Biological Evaluation of Diterpenoids from Casearia graveolens” (J Nat Prod, 2015)
Activity calls are given as the source filed them. The rule behind the calls is not given here.

Legend:
PC-12 [1] = experiment: Stimulation of NGF-mediated neurite outgrowth in rat PC12 cells incubated for 96 hrs by phase contrast microscopy; type: functional, cell-based; conditions: for EC50: PC-12, 96 h
Outline: (§1)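 PC12 cells grown at 37 °C in DMEM with 5% FBS, 5% horse serum, penicillin/streptomycin, 5% CO2. Dissociated with 1 mM EGTA in PBS for 15 min, seeded at 3 × 10^4 cells/well on poly-L-lysine. After 24 h, switched to medium with 1% FBS, 1% HS, graded compound levels, with or without NGF (20 ng/mL; 100 ng/mL positive control), for 96 h.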

PC-12 [2] = experiment: Induction of neurite outgrowth in rat PC12 cells incubated for 96 hrs by phase contrast microscopy; type: functional, cell-based; outline: as §1

## C=CC(=C)CC[C@]1(C)[C@H](C)CC[C@@]23C(=C[C@H](OC(=O)CCC)C[C@@H]12)[C@@H](OC(C)=O)O[C@H]3OC(C)=O
PC-12 [1]
  Activity: inactive

## C=CC(=C)CC[C@]1(C)[C@H](C)CC[C@@]23C(=C[C@H](OC(=O)CCC)C[C@@H]12)[C@@H](OC(=O)CCC)O[C@H]3OC(C)=O
PC-12 [1]
  Activity: inactive

## C=CC(=C)CC[C@]1(C)[C@H](C)C[C@H](OC)[C@@]23C(=C[C@H](OC(=O)CCC)C[C@@H]12)[C@@H](OC)O[C@H]3OC(C)=O
PC-12 [1]
  EC50: 20.6 µM
PC-12 [2]
  Activity: inactive

## C=CC(=C)CC[C@]1(C)[C@H](C)CC[C@@]23C(=C[C@H](O)C[C@@H]12)[C@@H](OC)O[C@H]3OC(C)=O
PC-12 [1]
  Activity: inactive

## C=CC(=C)CC[C@]1(C)[C@H](C)C[C@H](OC)[C@@]23C(=C[C@H](O)C[C@@H]12)[C@@H](OC)O[C@H]3OC
PC-12 [1]
  EC50: 3.3 µM
PC-12 [2]
  Activity: inactive

## C=CC(=C)CC[C@]1(C)[C@H](C)C[C@H](OC)[C@@]23C(=C[C@H](OC(=O)CCC)C[C@@H]12)[C@@H](OC(C)=O)O[C@H]3OC(C)=O
PC-12 [1]
  EC50: 28.7 µM
PC-12 [2]
  Activity: inactive

## C=CC(=C)CC[C@]1(C)[C@H](C)C[C@H](OC)[C@@]23C(=C[C@H](OC(=O)CC)C[C@@H]12)[C@@H](OC(=O)CCC)O[C@H]3OC(C)=O
PC-12 [1]
  EC50: > 45 µM
PC-12 [2]
  Activity: inactive

## C=CC(=C)CC[C@]1(C)[C@H](C)C[C@H](OC)[C@@]23C(=C[C@H](OC(=O)CC)C[C@@H]12)[C@@H](OC)O[C@H]3OC(C)=O
PC-12 [1]
  EC50: 4.4 µM
PC-12 [2]
  Activity: inactive

## C=CC(=C)CC[C@]1(C)[C@H](C)CC[C@@]23[C@H](OC(C)=O)O[C@H](OC(=O)CCC)[C@@H]2CC(=O)C[C@@H]13
PC-12 [1]
  Activity: inactive

## C=CC(=C)CC[C@]1(C)[C@H](C)CC[C@@]23C(=C[C@H](O)C[C@@H]12)[C@@H](OC(=O)CCC)O[C@H]3OC(C)=O
PC-12 [1]
  Activity: inactive
